Series [1] deals with T1, G-protein coupled receptor 68 (Homo sapiens, UniProt Q15743). Description: Positive allosteric modulator activity at HA-tagged GPR68 expressed in human HEK293T cells assessed as activation of p42/p44 MAP kinase at pH 7.4 by immunoblotting analysis. The format is cell-based. The following applies: filed as positive allosteric modulator. In short, it runs like this:
(§1)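 HEK293 cells stably expressing N-terminal HA-tagged human GPR68 (vector-only line as control), selected with 250 μg/ml G418. Confluent cells were switched to Hams-F12 at pH 8.0 or 7.4 for 1 h, then given vehicle or 50 μM compound for 10 min. Lysate immunoblots were probed for HA, total VASP, p-p42/p44 and β-actin, read with infrared-fluorophore secondaries.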
Background: In western blotting, separated proteins are transferred to a membrane and probed.

Series [2] deals with C-X-C chemokine receptor type 4 (Homo sapiens) (UniProt P61073). Put plainly: Antagonist activity against CXCR4 receptor (unknown origin) transfected in human HEK293T cells at 10 uM incubated for 15 mins in presence of AMD3100 by luminescence counter analysis. The class given is functional, cell-based. In short, it runs like this:
(§2)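 HEK293-T cells transiently transfected with CXCR4 and the GloSensor cAMP reporter, plated in DMEM with 1% dialyzed FBS. Test compound at 10 μM in 20 mM HEPES/HBSS, pH 7.4, 15 min at room temperature. Agonist mode: luciferin (4 mM final) plus 200 nM isoproterenol added, 20 min. Antagonist mode: compound 10 min, then reference agonist at EC80 for 10 min, then luciferin/isoproterenol. Luminescence read. CXCL12 (1 or 3 μM) is the agonist control and AMD3100 (10 μM) the antagonist control. n=2.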

For series [3] the target is unchanged. Description: Agonist activity against CXCR4 receptor (unknown origin) transfected in human HEK293T cells at 10 uM incubated for 15 mins in presence of CXCL12 by luminescence counter analysis. The class given is functional, cell-based. In short, it runs like this:
as §2

The target of series [4] is T1, G-protein coupled receptor 68. Put plainly: Binding affinity to GPR68 expressed in human HEK293T cells assessed as cAMP production in presence of H+ proton by Split-luciferase based luminescence counter analysis. Particulars: filed as positive allosteric modulator. The class given is cell-based. In outline:
(§3)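 Proton concentration-response of GPR68 (wild type or E160A/K/Q, R189L/M, H269F mutants) in transiently transfected HEK293-T cells. Read-out: GloSensor cAMP, with luciferin loading 90 min at 37°C at pH 8.4. Run with and without increasing modulator concentrations; 20 min at room temperature before luminescence. Proton KA fixed to the proton EC50 without modulator. KB, τA, α, β fitted globally with an operational allosteric model. n=4.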
A general note: cAMP levels reflect the balance of adenylyl cyclase and phosphodiesterase activity.

In series [5] the target is G-protein coupled receptor 65 (Homo sapiens, UniProt Q8IYL9). Description: Positive allosteric modulator activity at human GPR65 expressed in yeast assessed as Gq-yeast growth stimulation at 10 uM by microplate reader analysis. In outline: (§4)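 Gq-coupled yeast strain expressing receptor, in SD-His-Ura medium (pH 5.4) with 3-amino-1,2,4-triazole at a level giving moderate ligand-free growth (OD 0.2–0.6). Compound at 10 μM final, in triplicate. Starting OD600 0.02; growth 2–5 days at 30°C, read as OD600. Values are 100 × (well OD600 − plate median), given as % growth stimulation, mean ± SEM of three wells.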
G-protein coupled receptor 65, sequence (Q8IYL9 whole entry): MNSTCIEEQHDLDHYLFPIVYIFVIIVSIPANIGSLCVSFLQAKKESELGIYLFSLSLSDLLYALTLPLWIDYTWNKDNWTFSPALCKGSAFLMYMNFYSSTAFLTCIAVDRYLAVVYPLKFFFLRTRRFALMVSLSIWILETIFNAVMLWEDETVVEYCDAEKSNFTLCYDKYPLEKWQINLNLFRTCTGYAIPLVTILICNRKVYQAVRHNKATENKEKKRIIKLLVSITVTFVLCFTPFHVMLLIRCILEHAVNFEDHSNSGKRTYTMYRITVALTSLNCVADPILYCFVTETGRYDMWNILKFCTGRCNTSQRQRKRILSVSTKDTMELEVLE

The target of series [6] is T1, G-protein coupled receptor 68. Put plainly: Positive allosteric modulator activity at human GPR68 expressed in yeast assessed as Gq-yeast growth stimulation at 10 uM by microplate reader analysis. Particulars: filed as positive allosteric modulator. In outline:
as §4

For series [7] the target is unchanged. Put plainly: Positive allosteric modulator activity at HA-tagged GPR68 expressed in human HEK293T cells assessed as activation of PKA at pH 7.4 by immunoblotting analysis. The class given is cell-based. Particulars: filed as positive allosteric modulator. In outline: as §1
Series [8] has as its target G-prodeshotein coupled receptor 4 (Homo sapiens) (UniProt P46093). Description: Positive allosteric modulator activity at human GPR4 expressed in yeast assessed as Gq-yeast growth stimulation at 10 uM by microplate reader analysis. In short, it runs like this: as §4
Series [9] concerns the target T1, G-protein coupled receptor 68. Put plainly: Positive allosteric modulator activity at GPR68 expressed in human HEK293T cells assessed as cAMP production in presence of H+ proton by Split-luciferase based luminescence counter analysis (reference value: 26.4 to 43.8 %). The format is functional, cell-based. The following applies: filed as positive allosteric modulator. In outline: as §3

Series [10] shares this target. Put plainly: Positive allosteric modulator activity at GPR68 expressed in human HEK293T cells assessed as proton-mediated phosphatidylinositol hydrolysis on pH 8.4 at 10 uM incubated for 20 mins by TriLuxMicroBeta counter analysis. The format is functional, cell-based. In short, it runs like this:
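GPR68-transfected HEK293-T cells labeled overnight with 3H-inositol (1 μCi/well) in inositol-free DMEM with 5% dialyzed FBS. Treated for 20 min at pH 8.4 in HBSS with 10 mM HEPES, 10 mM MES and 20 mM LiCl, compound at 10 μM. Extracted with 50 mM ice-cold formic acid, 30 min at 4°C. Captured on YSi beads and counted (cpm/well). n=3. 4-parameter logistic fit.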

The nature of series [11]: Toxicity in C57BL/6 mouse assessed as cued memory retrieval by Morris water maze test. Particulars: in vivo.
Series [12] can be described thus: Toxicity in C57BL/6 mouse assessed as improvement in contextual memory at 10 to 30 mg/kg administered for 30 mins. The format is organism-based. The following applies: in vivo, 0.5 h, dose 10-30 mg/kg.
Series [13] in a line: Positive allosteric modulator activity at GPR68 E160K mutant transfected in human HEK293T cells assessed as proton-mediated calcium release at 10 uM incubated for 10 mins by Fluo-4 Direct calcium dye based FLIPR assay (reference value: 6.79 +/- 0.02). The class given is cell-based. Particulars: HEK-293T.
The nature of series [14]: Toxicity in C57BL/6 mouse assessed as decreased contextual memory retrieval. Particulars: in vivo. In short, it runs like this: (§5)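 Fear conditioning in wild-type and GPR68 KO C57BL/6J congenic mice. Training was 8 min: 3 pairings of a 30-s, 90 dB, 5 kHz tone with a 2-s, 0.6 mA foot shock. Context freezing scored at 24 h over 5 min; cue test at 48 h over 6 min. Freezing defined as no movement for 0.5 s. Compound 10 mg/kg in 10% Tween 80 or saline, 30 min before training. n=6–8 per group. Two-way ANOVA with Bonferroni post-hoc test.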

Series [15] can be described thus: Toxicity in C57BL/6 mouse assessed as improvement in learning and spatial memory at 10 mg/kg administered for 30 mins by hidden platform test. Particulars: in vivo, 0.5 h. The format is organism-based.
Series [16] in a line: Toxicity in C57BL/6 mouse assessed as improvement in learning and spatial memory at 30 mg/kg administered for 30 mins by hidden platform test. Particulars: in vivo, 0.5 h. The class given is organism-based.
The nature of series [17]: Positive allosteric modulator activity at GPR68 H269F mutant transfected in human HEK293T cells assessed as proton-mediated calcium release at 10 uM incubated for 10 mins by Fluo-4 Direct calcium dye based FLIPR assay (reference value: 1.57 +/- 0.01 %). Particulars: HEK-293T, condition central nervous system disease.
Series [18] is described as follows: Positive allosteric modulator activity at GPR68 H269F mutant transfected in human HEK293T cells assessed as proton-mediated calcium release at 10 uM incubated for 10 mins by Fluo-4 Direct calcium dye based FLIPR assay (reference value: 6.44 +/- 0.02). The format is cell-based. The following applies: HEK-293T.
Series [19] in a line: Positive allosteric modulator activity at GPR68 R189M mutant transfected in human HEK293T cells assessed as proton-mediated calcium release at 10 uM incubated for 10 mins by Fluo-4 Direct calcium dye based FLIPR assay (reference value: 1.43 +/- 0.01 %). The following applies: HEK-293T, condition central nervous system disease.
Series [20] in a line: Positive allosteric modulator activity at GPR68 E160K mutant transfected in human HEK293T cells assessed as proton-mediated calcium release at 10 uM incubated for 10 mins by Fluo-4 Direct calcium dye based FLIPR assay (reference value: 1.38 +/- 0.01 %). The following applies: HEK-293T, condition central nervous system disease.
A short description of series [21]: Positive allosteric modulator activity at GPR68 E160Q mutant transfected in human HEK293T cells assessed as proton-mediated calcium release at 10 uM incubated for 10 mins by Fluo-4 Direct calcium dye based FLIPR assay (reference value: 1.25 +/- 0.01 %). Particulars: HEK-293T, condition central nervous system disease.
The nature of series [22]: Positive allosteric modulator activity at GPR68 R189L mutant transfected in human HEK293T cells assessed as proton-mediated calcium release at 10 uM incubated for 10 mins by Fluo-4 Direct calcium dye based FLIPR assay (reference value: 1.42 +/- 0.01 %). Particulars: HEK-293T, condition central nervous system disease.
The species entered for series [23] is Mus musculus. Put plainly: Antipsychotic activity against GPR68 knockout C57BL/6 mouse assessed as cued memory retrieval by Morris water maze test. The format is functional, organism-based.
For series [24], the species on record is Mus musculus. Put plainly: […] activity against GPR68 knockout C57BL/6 mouse assessed as contextual memory retrieval. The format is functional, organism-based. In outline: as §5
Series [25] in a line: Positive allosteric modulator activity at GPR68 R189L mutant transfected in human HEK293T cells assessed as proton-mediated calcium release at 10 uM incubated for 10 mins by Fluo-4 Direct calcium dye based FLIPR assay (reference value: 6.85 +/- 0.02). The class given is cell-based. The following applies: HEK-293T.
The nature of series [26]: Positive allosteric modulator activity at GPR68 R189M mutant transfected in human HEK293T cells assessed as proton-mediated calcium release at 10 uM incubated for 10 mins by Fluo-4 Direct calcium dye based FLIPR assay (reference value: 6.77 +/- 0.01). Particulars: HEK-293T. The format is cell-based.
Series [27] can be described thus: Positive allosteric modulator activity at GPR68 E160Q mutant transfected in human HEK293T cells assessed as proton-mediated calcium release at 10 uM incubated for 10 mins by Fluo-4 Direct calcium dye based FLIPR assay (reference value: 6.86 +/- 0.04). The following applies: HEK-293T. The class given is cell-based.
Series [28] in a line: Toxicity in C57BL/6 mouse assessed as improvement in cue memory at 10 to 30 mg/kg administered for 30 mins by Morris water maze test. The class given is organism-based. The following applies: in vivo, 0.5 h, dose 10-30 mg/kg.
Series [29] has as its target T1, G-protein coupled receptor 68. Put plainly: Positive allosteric modulator activity at GPR68 expressed in human HEK293T cells assessed as proton-mediated calcium release at 10 uM incubated for 10 mins by Fluo-4 Direct calcium dye based FLIPR assay (reference value: 1.30 %). The class given is functional, cell-based.
The target is the same in series [30]. Put plainly: Positive allosteric modulator activity at GPR68 expressed in human HEK293T cells assessed as cAMP production in presence of H+ proton by Split-luciferase based luminescence counter analysis (reference value: 6.53 to 6.72). The class given is functional, cell-based.

Calls of active or inactive are those of the source.

T1 sequence (Q15743 whole entry): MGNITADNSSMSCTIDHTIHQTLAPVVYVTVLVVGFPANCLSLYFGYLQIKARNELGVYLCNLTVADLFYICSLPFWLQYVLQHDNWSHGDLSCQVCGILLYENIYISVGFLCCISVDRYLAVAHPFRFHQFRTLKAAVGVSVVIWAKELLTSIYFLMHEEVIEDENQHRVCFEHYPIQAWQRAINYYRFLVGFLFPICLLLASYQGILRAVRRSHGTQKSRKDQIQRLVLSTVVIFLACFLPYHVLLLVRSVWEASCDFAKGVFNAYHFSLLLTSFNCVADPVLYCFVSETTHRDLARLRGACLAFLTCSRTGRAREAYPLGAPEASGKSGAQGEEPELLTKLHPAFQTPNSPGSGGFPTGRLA
C-X-C chemokine receptor type 4 (Homo sapiens), sequence (P61073 whole entry): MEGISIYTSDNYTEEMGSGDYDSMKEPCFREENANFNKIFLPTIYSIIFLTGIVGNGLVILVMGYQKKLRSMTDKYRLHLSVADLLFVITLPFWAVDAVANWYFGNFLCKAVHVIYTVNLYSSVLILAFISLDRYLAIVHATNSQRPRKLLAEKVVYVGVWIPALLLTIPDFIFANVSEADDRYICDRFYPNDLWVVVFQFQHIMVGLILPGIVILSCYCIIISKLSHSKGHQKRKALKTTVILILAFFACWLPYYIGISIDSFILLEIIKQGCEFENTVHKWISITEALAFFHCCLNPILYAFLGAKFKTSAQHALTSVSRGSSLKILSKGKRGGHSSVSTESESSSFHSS
G-prodeshotein coupled receptor 4 (Homo sapiens), sequence (P46093 whole entry, looked up): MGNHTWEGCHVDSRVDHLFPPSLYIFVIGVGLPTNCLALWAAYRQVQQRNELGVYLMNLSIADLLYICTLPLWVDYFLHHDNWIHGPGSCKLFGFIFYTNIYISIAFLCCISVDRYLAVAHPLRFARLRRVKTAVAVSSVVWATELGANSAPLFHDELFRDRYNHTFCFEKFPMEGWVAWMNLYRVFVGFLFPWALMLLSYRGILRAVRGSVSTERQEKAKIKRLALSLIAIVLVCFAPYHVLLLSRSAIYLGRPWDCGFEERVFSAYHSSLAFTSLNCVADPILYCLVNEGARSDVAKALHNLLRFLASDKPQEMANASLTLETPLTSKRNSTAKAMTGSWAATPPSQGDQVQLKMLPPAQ

`O=C1Nc2ccc(Cl)cc2C(c2ccccc2Cl)=NC1O` (configuration not stated): the outcome in [1] and in series [7] was Active. Moreover, the result in [2], in [3], in series [5] and in series [8] was inactive. For the same molecule, the negative logarithm of the Kb (pKb) (usually the negative decadic logarithm of the Kb, by convention in mol/L) in series [4] amounted to 5.92. The Activity in series [6] is 2.

In the case of `Nc1nc(NCc2ccccc2)nc(-c2cccc(CO)c2)n1` [ZINC32547799], the figures for the Emax in series [9] and in series [29] were 43.1% and 1.33%, respectively. The result (in series [10]; in series [2]; in [3]; in the series listed under Mus musculus [23]; in the series listed under Mus musculus [24]) was inactive. For the same molecule, the Activity result in [11] was “Non-Toxic”; in [12], “Non-Toxic”; in [14], “Non-Toxic”; in series [15] it was “Non-Toxic”; in series [16], “Toxic”; in [28], “Non-Toxic”. The EC50 (usually the concentration needed to bring the measured effect to its halfway point) was 158 nM in series [13]; 339 nM in series [18]; 129 nM in series [25]; 186 nM in series [26]; 234 nM in series [27]; 158 nM in [30]. Moreover, the maximum response (Emax) (commonly the maximal effect, on the per cent scale that the assay sets) at 10 µM came to 1.52% in [17]; 1.35% in series [19]; 1.38% in [20]; 1.21% in series [21]; 1.36% in [22].

These data come from ChEMBL document CHEMBL5661984, “Allosteric ligands for the pharmacologically dark receptors GPR68 and GPR65” (Nature, 2015).
